Bioassay records from PubChem.
Most compounds without a hit are left out; they make up all but 29% or so of the library.
tolC growth inh = E. coli tolC mutant growth inhibition; actives 2.2% (n = 65,000); E. coli BW25113 tolC mutant growth, OD615; growth inhibition, % at 10 µM (by protocol);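 active means growth inhibition at or above a cutoff equal to the mean over every tested compound plus 3 SD, cut at about 60% in these data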;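 further: growth measured after 20 h incubation at 37 °C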
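signal = optical density read at 615 nm | test system = E. coli ΔtolC::kan strain BW25113 | timing = 20 h compound exposure of bacteria at 37 °C | buffer or medium = LB medium plus 50 µg/mL kanamycin | compound dosing = 10 µM final, single dose | evaluation = % inhibition of E. coli growth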
CYP2C19 inhib = blocks human cytochrome P450 2C19; inhibition, % at 5 µM; CYP2C19 Supersomes, luciferin-H EGE luminescence, 30 min; P33261; AID 778; actives 21% (n = 96,000);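 active means CYP2C19 inhibition above a set limit at 5 µM in the primary screen, cut at about 50% in these data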;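 further: plate controls were negative control wells for no effect and 2.5 mM tranylcypromine positive control for full effect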
CYP2C9 inh = inhibitors of human CYP2C9 | P11712 | CYP2C9 Supersomes, luciferin-H conversion, luminescence | inhibition, % at 5 µM | actives 20% (n = 96,000) | AID 777;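 active means blocking of liver enzyme CYP2C9 beyond about 50% at 5 µM, limit read from the data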
Target sequence (P11712 whole entry, looked up): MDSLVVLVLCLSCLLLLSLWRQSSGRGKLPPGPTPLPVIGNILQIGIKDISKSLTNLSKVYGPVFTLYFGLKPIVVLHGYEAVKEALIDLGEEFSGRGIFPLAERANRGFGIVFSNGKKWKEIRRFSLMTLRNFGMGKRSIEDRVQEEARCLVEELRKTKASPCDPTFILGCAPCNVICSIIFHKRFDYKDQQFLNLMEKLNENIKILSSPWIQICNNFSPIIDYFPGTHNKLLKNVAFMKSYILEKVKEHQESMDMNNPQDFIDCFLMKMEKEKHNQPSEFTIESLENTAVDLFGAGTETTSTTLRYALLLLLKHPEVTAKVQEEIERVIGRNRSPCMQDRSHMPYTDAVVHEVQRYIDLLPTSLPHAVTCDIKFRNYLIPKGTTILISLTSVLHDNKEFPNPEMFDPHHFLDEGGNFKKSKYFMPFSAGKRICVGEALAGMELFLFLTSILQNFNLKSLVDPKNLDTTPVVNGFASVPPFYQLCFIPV
CYP2C9 activ = increases human cytochrome P450 2C9 activity; recombinant CYP2C9, luciferin-H conversion, luminescence; hits give high values; factor 1 = untreated enzyme, 0 = blocked; actives 1.4% (n = 96,000); activation factor at 5 µM; AID 1024; P11712;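 active means activation factor of 2 or more for CYP2C9 at a 5 µM dose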;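 further: 0 = sulfaphenazole-blocked wells and 1 = vehicle-only wells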
E coli WT exp = blocks growth of wild type E. coli BW25113; growth inhibition, % at 100 µM; OD600 absorbance; actives 0.15% (n = 98,000); AID 710;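 active means growth inhibition above about 50% at one test dose, limit read from the data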;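 further: growth measured after 20 h incubation at 37 °C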
CYP2C19 activ = activators of human cytochrome P450 2C19. activation factor at 5 µM. P33261. 96,000 tested, under 10 active. recombinant CYP2C19, luciferin-H EGE luminescence; hits give high values; 0 = fully inhibited enzyme, 1 = untreated enzyme;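 active means activation factor of at least 2 at 5 µM in the primary screen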;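 further: 0 = wells with 2.5 mM tranylcypromine and 1 = vehicle-only wells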
* hit, by the source's call; . = no result shown.

SMILES | tolC growth inh | CYP2C19 inhib | CYP2C9 inh | CYP2C9 activ | E coli WT exp | CYP2C19 activ
CSc1nc2nc3c(cn2n1)C(=O)CC(c1ccccc1)C3 (stereo unspecified) | . | 51* | 50 | 0.5 | 5 | 0.5
O=C(CNC(=O)c1ccco1)OCN1C(=O)c2ccccc2C1=O | -15 | -5 | -4 | 1 | 5 | 1
COc1cc(S(=O)(=O)N2CCC(C(N)=O)CC2)c(C)cc1C | -13 | 69* | -200 | 3* | -6 | 0.3
NC(=O)C1CC(=O)N(Cc2ccc3c(c2)OCO3)C(=Nc2ccccc2)S1 (stereo unspecified) | 12 | 96* | 52* | 0.5 | -1 | 0
COc1ccc(OC(=O)c2ccncc2)cc1 | -22 | 77* | 57* | 0.4 | 3 | 0.2
CC(=O)c1cccc(NC(=O)C2CCCN(S(=O)(=O)c3cccc4cccnc34)C2)c1 (stereo unspecified) | 17 | 30 | -15 | 1.2 | 3 | 0.7
C=CCn1c(O)c(C(CC)=Nc2ccccc2NC(=O)CC)c(=O)[nH]c1=O | -15 | 72* | 60* | 0.4 | -12 | 0.3
CCCCOC(=O)Nc1nnc(-c2ccccc2OC)s1 | -4 | 13 | -323 | 4.2* | -8 | 0.9
CSc1cccc(NC(=O)/C=C/c2ccccc2)c1 | . | 55* | -91 | 1.9 | 3 | 0.4
CCOC(=O)c1cc2c(=O)n3ccccc3nc2n(Cc2ccccc2Cl)c1=N | 16 | 22 | 57* | 0.4 | . | 0.8
CCOc1ccccc1C(=O)N1CCN(c2cccc(Cl)c2)CC1 | 37 | 67* | 70* | 0.3 | -3 | 0.3
O=c1c2ccccc2sn1-c1cc(S(=O)(=O)N2CCOCC2)ccc1N1CCOCC1 | -4 | 66* | 54* | 0.5 | 7 | 0.3
O=C(NCCN1CCCC1)c1ccc2c(=O)n(CCc3ccccc3)c(=O)[nH]c2c1 | 4 | 18 | 13 | 0.9 | 0 | 0.8
COc1ccc(Nc2ncc3c(n2)CC(c2ccccc2)CC3=O)cc1 (stereo unspecified) | . | 22 | 36 | 0.6 | -12 | 0.8
CCCn1nnc(NC(=O)C(C)Oc2ccc(Cl)cc2Cl)n1 (stereo unspecified) | 24 | 26 | 21 | 0.8 | 2 | 0.7
Cc1ccc(NC(=O)CS(=O)CC(=O)Nc2ccc3c(c2)OCO3)cc1Cl (stereo unspecified) | 11 | 11 | 51* | 0.5 | 2 | 0.9
c1cncc(-c2nnc(C3CCCCC3)o2)c1 | -12 | 13 | 8 | 0.9 | 3 | 0.9
O=C(c1ccco1)N1CCN(c2nc(C3CC3)nc3sc4c(c23)CCCC4)CC1 | 77* | 36 | 70* | 0.3 | -11 | 0.6
CCCCN(CCCC)S(=O)(=O)c1ccc(SCC(=O)OCC)c([N+](=O)[O-])c1 | . | 32 | 67* | 0.3 | -13 | 0.7
O=S1(=O)Nc2c(ccc3cccnc23)-c2ccccc21 | 100* | 4 | 65* | 0.4 | 80* | 1
COc1ccc(S(=O)(=O)n2nc(OC(=O)c3ccccc3)cc2N)cc1 | -16 | -13 | -2 | 1 | 2 | 1.1
Cc1ccc(N2C(=O)c3ccccc3C2O)nc1 (stereo unspecified) | -27 | 79* | 40 | 0.6 | 1 | 0.2
COc1cc(S(=O)(=O)N(Cc2ccc(C)cc2)C2CCCCC2)ccc1-n1cnnn1 | 27 | 86* | 84* | 0.2 | -18 | 0.1
COc1ccc(CNC(=S)Nc2cccc(C)c2C)cc1 | . | 49 | -14 | 1.1 | 1 | 0.5
COc1ccc(S(=O)(=O)N2CCN(C(=O)c3cnc(C)cn3)CC2)cc1 | . | 50* | 0 | 1 | 3 | 0.5
SMILES | tolC growth inh | CYP2C19 inhib | CYP2C9 inh | CYP2C9 activ | E coli WT exp | CYP2C19 activ
CCOC(=O)c1cc(OC(=O)c2cccnc2)n(-c2ccccc2)n1 | 15 | 6 | 14 | 0.9 | 3 | 0.9
O=C(CSc1nc2ccccc2[nH]1)c1ccc2c(c1)OCO2 | 16 | 92* | 71* | 0.3 | 7 | 0.1
Cc1ccc(OCCN2C(=O)CSC2=O)cc1 | -19 | 35 | 10 | 0.9 | -1 | 0.7
CC(C)(C)c1ccc(/C=C/C(=O)NC2=NCCS2)cc1 | . | 15 | -13 | 1.1 | -5 | 0.8
COC(=O)/C=C/S(=O)(=O)c1ccc(NC(C)=O)cc1 | 0 | -1 | 1 | 1 | 2 | 1
Cc1cc(C)nc(SCC(=O)Nc2ccc(S(=O)(=O)NCCO)cc2)n1 | . | 0 | 15 | 0.9 | 4 | 1
COc1ccc(NCc2ccc3c(c2)OCO3)cc1Cl | 27 | 98* | 86* | 0.1 | 6 | 0
CCOC(=O)C1CCCN(C(=O)c2cc(Cl)ccc2Cl)C1 (stereo unspecified) | -3 | 97* | 94* | 0.1 | -5 | 0
Cc1cc([N+](=O)[O-])nn1Cc1c(F)c(F)c(F)c(F)c1F | . | 39 | 27 | 0.7 | 3 | 0.6
COc1ccc(Cc2nnc(NC(=O)c3ccco3)s2)cc1OC | 6 | 4 | 19 | 0.8 | -1 | 1
COc1ccccc1C(c1nnnn1Cc1ccccc1)N1CCN(c2nc3ccccc3s2)CC1 (stereo unspecified) | 10 | 47 | 56* | 0.4 | -17 | 0.5
O=C1Nc2cc(Cl)c(Cl)cc2N(O)N1c1cccc(Cl)c1 | . | -10 | 52* | 0.5 | -2 | 1.1
Cc1ccc(S(=O)(=O)NCCN2CCOCC2)cc1 | . | 20 | -6 | 1.1 | -3 | 0.8
O=C(CSc1nc2ccncc2[nH]1)Nc1ccccc1C(F)(F)F | -17 | 60* | 48 | 0.5 | 2 | 0.4
CCc1nc(NCCCCCO)c2nnn(Cc3ccccc3F)c2n1 | . | 45 | 56* | 0.4 | 4 | 0.6
CCOc1ccc(NC(C)c2cc(Cl)ccc2O)cc1 (stereo unspecified) | 7 | 62* | 79* | 0.2 | 14 | 0.4
Cc1cc(C(=O)NNC(=S)NC(=O)/C=C/c2ccccc2Cl)n[nH]1 | . | -16 | 27 | 0.7 | 35 | 1.2
Cc1ccc(CSC2=Nc3ccccc3C3=NC(CCC(=O)NCc4ccco4)C(=O)N23)cc1 (stereo unspecified) | 22 | 21 | 87* | 0.1 | -7 | 0.8
Cc1nn(C)c(C)c1S(=O)(=O)Nc1ccc2c(c1)OCO2 | 3 | 81* | 4 | 1 | 3 | 0.2
c1ccc(C(c2nnnn2C2CCCCC2)N2CCc3ccccc3C2)nc1 (stereo unspecified) | -15 | 24 | 0 | 1 | 7 | 0.8
O=C(CSc1nc2ccccc2o1)Nc1ccccc1N1CCOCC1 | . | 92* | 95* | 0.1 | -1 | 0.1
O=C(O)CCNC(=O)c1ccc(Br)o1 | -36 | -10 | -8 | 1.1 | -23 | 1.1
CCn1c(=O)cc(SCC(=O)Nc2ccccc2N2CCN(C)CC2)c2ccccc21 | 3 | . | . | . | . | .
O=C(O)CCc1nc(-c2ccccc2)no1 | -28 | -1 | 1 | 1 | -9 | 1
CCCN1CCN(C(=O)c2cccc3c2C(=O)N(CCOC)C3)CC1 | -19 | -12 | -16 | 1.2 | -6 | 1.1
